From ChEMBL document CHEMBL1156100, “Design and synthesis of a simplified inhibitor for XIAP-BIR3 domain” (Bioorg Med Chem Lett, 2009)
Activity calls are given as the source filed them. No cut-off for these calls is given here.

These compounds were tested against T1, E3 ubiquitin-protein ligase XIAP (Homo sapiens, UniProt P98170) (assay: Inhibition of XIAP BIR3 domain at 10 to 100 uM by competitive fluorescence polarization binding assay).
T1 sequence (P98170 whole entry, the tested form may be a part): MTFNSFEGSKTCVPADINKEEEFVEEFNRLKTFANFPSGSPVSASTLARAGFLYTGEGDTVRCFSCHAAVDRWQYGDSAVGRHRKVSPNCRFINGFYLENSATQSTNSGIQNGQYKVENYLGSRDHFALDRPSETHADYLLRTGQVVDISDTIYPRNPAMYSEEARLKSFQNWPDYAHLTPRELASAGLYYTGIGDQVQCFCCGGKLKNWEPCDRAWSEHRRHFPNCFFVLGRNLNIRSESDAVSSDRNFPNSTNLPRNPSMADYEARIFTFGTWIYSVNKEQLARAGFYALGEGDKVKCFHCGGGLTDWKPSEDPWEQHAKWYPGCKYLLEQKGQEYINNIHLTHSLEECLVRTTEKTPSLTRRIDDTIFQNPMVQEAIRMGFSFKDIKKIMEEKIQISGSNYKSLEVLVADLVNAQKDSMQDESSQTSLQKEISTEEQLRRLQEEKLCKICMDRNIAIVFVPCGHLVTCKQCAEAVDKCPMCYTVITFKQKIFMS

Activity, active:
CN[C@@H](C)C(=O)Nc1nc2c(s1)CCC2C(=O)NCc1ccccc1 (stereo partly drawn)
C[C@H](N)C(=O)Nc1nc2c(s1)CCC2C(=O)NCc1ccccc1 (stereo partly drawn)
CN[C@@H](C)C(=O)Nc1nc2c(s1)CCC2C(=O)NC1CCCc2ccccc21 (mixture of isomers)
C[C@H](N)C(=O)Nc1nc2c(s1)CCC2C(=O)NC(c1ccccc1)c1ccccc1 (stereo partly drawn)
CN[C@@H](C)C(=O)Nc1nc2c(s1)CCC2C(=O)NC(c1ccccc1)c1ccccc1 (stereo partly drawn)
C[C@H](N)C(=O)Nc1nc2c(s1)CCC2C(=O)NC1CCCc2ccccc21 (stereo partly drawn)

Each compound was assayed against T1, E3 ubiquitin-protein ligase XIAP (assay: Inhibition of XIAP BIR3 domain at 100 uM by competitive fluorescence polarization binding assay).

Activity, inactive:
CN[C@@H](C)C(=O)Nc1nc2c(s1)CCCCC2C(=O)NCc1ccccc1 (stereo partly drawn)
C[C@H](N)C(=O)Nc1nc2c(s1)CCCCC2C(=O)NCc1ccccc1 (stereo partly drawn)
CN[C@@H](C)C(=O)Nc1nc2c(s1)CCCCC2C(=O)NC(c1ccccc1)c1ccccc1 (stereo partly drawn)
CN[C@@H](C)C(=O)Nc1nc2c(s1)CCCCC2C(=O)NC1CCCc2ccccc21 (stereo partly drawn)
C[C@H](N)C(=O)Nc1nc2c(s1)CCCCC2C(=O)NC(c1ccccc1)c1ccccc1 (stereo partly drawn)
C[C@H](N)C(=O)Nc1nc2c(s1)CCCCC2C(=O)NC1CCCc2ccccc21 (stereo partly drawn)

The compounds below were run against T1, E3 ubiquitin-protein ligase XIAP (assay: Inhibition of XIAP BIR3 domain by competitive fluorescence polarization binding assay).
Method in brief: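 Competitive fluorescence polarization displacement assay using the XIAP BIR3 domain, with BV6 run in parallel as the reference compound. Binding affinity is expressed as Ki.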

Ki, 5.58 µM:
CN[C@@H](C)C(=O)Nc1nc2c(s1)CC[C@H]2C(=O)N[C@@H]1CCCc2ccccc21

Ki, 37 µM:
CN[C@@H](C)C(=O)Nc1nc2c(s1)CCC2C(=O)NC1CCCc2ccccc21 (mixture of isomers)

The compounds below were run against T1, E3 ubiquitin-protein ligase XIAP (assay: Inhibition of XIAP BIR3 domain at 10 to 100 uM by competitive fluorescence polarization binding assay relative to 1 uM BV6 control).

Activity, active:
CN[C@@H](C)C(=O)Nc1nc2c(s1)CC[C@H]2C(=O)N[C@@H]1CCCc2ccccc21

Activity, inactive:
CN[C@@H](C)C(=O)Nc1nc2c(s1)CC[C@H]2C(=O)N[C@H]1CCCc2ccccc21
CN[C@@H](C)C(=O)Nc1nc2c(s1)CCC2C(=O)NC1CCCc2ccccc21 (mixture of isomers)
CN[C@@H](C)C(=O)Nc1nc2c(s1)CC[C@@H]2C(=O)NC1CCCc2ccccc21 (mixture of isomers)
